Our source for the IC50, Activity and inhibition values is ChEMBL document CHEMBL4177605, “3'-Hydroxy-3,4'-dimethoxyflavone blocks tubulin polymerization and is a potent apoptotic inducer in human SK-MEL-1 melanoma cells” (Bioorg Med Chem, 2017).

Assay [1] has as its system SK-MEL-1. In words: Cytotoxicity against human SK-MEL-1 cells assessed as reduction in cell viability after 72 hrs by MTT assay. The format is functional, cell-based. The note with it: SK-MEL-1, 72 h. In short, it runs like this:
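1×10^4 exponentially growing cells were seeded with a range of compound concentrations for 72 h. MTT (0.5 mg/mL) was added for 4 h at 37 °C, and formazan was dissolved in 10% SDS/0.05 M HCl overnight at room temperature in the dark. A570 was read. IC50 was found by nonlinear regression for each experiment, with at least three independent experiments in triplicate.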
Background: Tetrazolium dyes change colour on reduction, which living cells bring about.

In assay [2] the test system is SK-MEL-1. In words: Cell cycle arrest in human SK-MEL-1 cells assessed as accumulation at sub-G1 phase at 30 uM after 24 hrs by propidium iodide staining-based flow cytometry (reference value: 4.5+/-1.6%). The format is functional.
Assay [3] has as its system SK-MEL-1. In words: Induction of apoptosis in human SK-MEL-1 cells assessed as increase in caspase-3/7 activity by measuring DEVD-pNA substrate cleavage at 3 uM after 24 hrs by Bradford dye binding assay. The format is functional, cell-based. An outline of the steps:
(§1)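 After treatment, cells were lysed in 50 mM HEPES pH 7.4, 1 mM DTT, 0.1 mM EDTA, 0.1% CHAPS. Protein was quantified by Bradford and equal amounts were used. DEVD-pNA (caspase-3/7), IETD-pNA (caspase-8) or LEHD-pNA (caspase-9) cleavage was read as net A405 increase at 37 °C. Results are fold increase over control, means ± SE of three experiments in triplicate.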

The subject of assay [4] is SK-MEL-1. In words: Induction of apoptosis in human SK-MEL-1 cells assessed as increase in caspase-8 activity by measuring IETD-pNA substrate cleavage up to 30 uM after 24 hrs by Bradford dye binding assay. Format: functional, cell-based. An outline of the steps:
as §1

The subject of assay [5] is SK-MEL-1. In words: Cell cycle arrest in human SK-MEL-1 cells assessed as accumulation at G2/M phase at 10 uM after 24 hrs by propidium iodide staining-based flow cytometry (reference value: 16.1+/-0.2%). The format is functional.
In assay [6] the test system is SK-MEL-1. Kind of assay: Cell cycle arrest in human SK-MEL-1 cells assessed as accumulation at G2/M phase at 3 uM after 24 hrs by propidium iodide staining-based flow cytometry (reference value: 16.1+/-0.2%). The format is functional. In general terms: A flow cytometer gives signals particle by particle.
For assay [7], the system named is SK-MEL-1. In words: Induction of apoptosis in human SK-MEL-1 cells assessed as increase in caspase-9 activity by measuring LEHD-pNA substrate cleavage up to 30 uM after 24 hrs by Bradford dye binding assay. Format: functional, cell-based. An outline of the steps: as §1
The subject of assay [8] is SK-MEL-1. Kind of assay: Induction of apoptosis in human SK-MEL-1 cells assessed as increase in caspase-3/7 activity by measuring DEVD-pNA substrate cleavage up to 30 uM after 24 hrs by Bradford dye binding assay. Format: functional, cell-based. In short, it runs like this: as §1
The test system of assay [9] is SK-MEL-1. In words: Cell cycle arrest in human SK-MEL-1 cells assessed as accumulation at G1 phase at 30 uM after 24 hrs by propidium iodide staining-based flow cytometry (reference value: 61.5+/-1.7%). The format is functional.
For assay [10], the system named is SK-MEL-1. In words: Cell cycle arrest in human SK-MEL-1 cells assessed as accumulation at S phase at 30 uM after 24 hrs by propidium iodide staining-based flow cytometry (reference value: 17.7+/-0.4%). Format: functional.
In assay [11] the test system is SK-MEL-1. Kind of assay: Induction of apoptosis in human SK-MEL-1 cells assessed as increase in […] cytochrome c level by Western blot analysis. Format: functional, cell-based. In short, it runs like this:
(§2)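 Cells were treated with increasing concentrations for 24 h and washed in PBS. Whole-cell lysates were used for pro-caspase-3. For cytochrome c, a cytosolic fraction was prepared: cells swelled in hypotonic HEPES buffer with 250 mM sucrose, were lysed through a 22-gauge needle, and spun at 1000×g then 105000×g (45 min, 4 °C). Both were probed by immunoblotting.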

The subject of assay [12] is SK-MEL-1. In words: Induction of apoptosis in human SK-MEL-1 cells assessed as increase in caspase-8 activity by measuring IETD-pNA substrate cleavage at 3 uM after 24 hrs by Bradford dye binding assay. Format: functional, cell-based. In short, it runs like this: as §1
For another assay, the species on record is Bos taurus. Kind of assay: Inhibition of bovine tubulin polymerization measured at every 30 secs intervals for 50 mins in presence of GTP. An outline of the steps: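 Purified bovine tubulin without MAPs was incubated in 80 mM PIPES pH 7.0 with 1 mM GTP, 1 mM EGTA, 1 mM MgCl2 and 10% glycerol at 37 °C, across several compound concentrations. A340 was recorded every 30 s for 50 min. Taxol (10 µM) and colchicine (5 µM) served as promotion and inhibition controls.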

Assay [13] concerns SK-MEL-1. Kind of assay: Cell cycle arrest in human SK-MEL-1 cells assessed as accumulation at sub-G1 phase at 10 uM after 24 hrs by propidium iodide staining-based flow cytometry (reference value: 4.5+/-1.6%). The format is functional.
Assay [14] concerns SK-MEL-1. In words: Cytotoxicity against human SK-MEL-1 cells assessed as formation of unhealthy cells after 24 hrs by inverted phase contrast microscopic analysis. Format: functional, cell-based. An outline of the steps: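 Cells were grown in RPMI 1640 with 10% heat-inactivated FBS, 2 mM L-glutamine and penicillin/streptomycin (37 °C, 5% CO2). They were incubated with vehicle or increasing concentrations for 24 h, then imaged under an inverted phase-contrast microscope.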

The subject of assay [15] is SK-MEL-1. Kind of assay: Cell cycle arrest in human SK-MEL-1 cells assessed as accumulation at G1 phase at 3 uM after 24 hrs by propidium iodide staining-based flow cytometry (reference value: 61.5+/-1.7%). The format is functional.
For assay [16], the system named is SK-MEL-1. Kind of assay: Induction of apoptosis in human SK-MEL-1 cells assessed as chromatin fragmentation at 30 uM after 24 hrs by bisbenzimide trihydrochloride staining-based fluorescent microscopic analysis. Format: functional, cell-based. In short, it runs like this:
(§3)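 Cells were treated with 30 µM for 24 h, then stained with bisbenzimide trihydrochloride. Nuclear chromatin condensation and fragmentation were viewed by fluorescence microscopy.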

The subject of assay [17] is SK-MEL-1. In words: Cell cycle arrest in human SK-MEL-1 cells assessed as accumulation at S phase at 3 uM after 24 hrs by propidium iodide staining-based flow cytometry (reference value: 17.7+/-0.4%). The format is functional.
Assay [18] relates to SK-MEL-1. Kind of assay: Cell cycle arrest in human SK-MEL-1 cells assessed as accumulation at sub-G1 phase at 3 uM after 24 hrs by propidium iodide staining-based flow cytometry (reference value: 4.5+/-1.6%). Format: functional.
For assay [19], the system named is SK-MEL-1. In words: Induction of apoptosis in human SK-MEL-1 cells assessed as cleavage of main executioner caspase up to 30 uM after 24 hrs by Western blot method. The format is functional, cell-based. In short, it runs like this:
as §2
(A western blot detects proteins with antibodies after separation by electrophoresis.)

Assay [20] relates to SK-MEL-1. In words: Induction of apoptosis in human SK-MEL-1 cells assessed as condensation of cell nuclei and chromatins at 30 uM after 24 hrs by bisbenzimide trihydrochloride staining-based fluorescent microscopic analysis. Format: functional. In short, it runs like this: as §3
Assay [21] concerns SK-MEL-1. In words: Induction of apoptosis in human SK-MEL-1 cells assessed as increase in caspase-9 activity by measuring LEHD-pNA substrate cleavage at 3 uM after 24 hrs by Bradford dye binding assay. Format: functional, cell-based. In short, it runs like this:
as §1

The subject of assay [22] is SK-MEL-1. Kind of assay: Cell cycle arrest in human SK-MEL-1 cells assessed as accumulation at G1 phase at 10 uM after 24 hrs by propidium iodide staining-based flow cytometry (reference value: 61.5+/-1.7%). The format is functional.
Assay [23] deals with SK-MEL-1. In words: Cell cycle arrest in human SK-MEL-1 cells assessed as accumulation at G2/M phase at 30 uM after 24 hrs by propidium iodide staining-based flow cytometry (reference value: 16.1+/-0.2%). The format is functional.
For assay [24], the system named is SK-MEL-1. In words: Cell cycle arrest in human SK-MEL-1 cells assessed as accumulation at S phase at 10 uM after 24 hrs by propidium iodide staining-based flow cytometry (reference value: 17.7+/-0.4%). The format is functional.

The source made the active and inactive calls. No cut-off for these calls is given here.

With `COc1c(-c2ccc(O)cc2)oc2ccccc2c1=O`, the half-maximal inhibitory concentration (IC50) (in general, the point on the concentration scale where inhibition reaches its midpoint) in the assay with SK-MEL-1 [1] came to 91 µM.

`COc1ccc2c(=O)c(OC)c(-c3ccc(O)c(OC)c3)oc2c1`: in the assay on SK-MEL-1 [1], the half-maximal inhibitory concentration (IC50) turned out to be 52 µM.

As for `COc1ccc2c(=O)c(OC)c(-c3ccc(OC)c(O)c3)oc2c1`, in the assay on SK-MEL-1 [1], the IC50 came out at 26.2 µM.

Regarding `COc1ccc2c(=O)c(O)c(-c3ccc(O)cc3)oc2c1`, the IC50 in the assay with SK-MEL-1 [1] was greater than 100 µM.

In the case of `COc1ccc(-c2oc3ccccc3c(=O)c2OC)cc1O`, the Activity in the assay on SK-MEL-1 [2] was 21.9%; in the assay with SK-MEL-1 [5], 52.2%; in the assay on SK-MEL-1 [6] it was 37.9%; in the assay on SK-MEL-1 [9] it was 30.7%; in the assay with SK-MEL-1 [10] it was 26.8%; in the assay with SK-MEL-1 [11], “Dose-dependent effect”. Further, the Activity in the assay with SK-MEL-1 [13] was 9.2%; in the assay with SK-MEL-1 [15], 24.4%; with SK-MEL-1 [17] it was 21.4%; in the assay with SK-MEL-1 [18], 15.9%; with SK-MEL-1 [22], 14.4%; in the assay on SK-MEL-1 [23], 20.2%. Besides, the Activity in the assay with SK-MEL-1 [24] is 23.7%. In addition, the outcome in the assay on SK-MEL-1 [3], in the assay on SK-MEL-1 [4], in the assay with SK-MEL-1 [7], in the assay on SK-MEL-1 [8], in the assay on SK-MEL-1 [12] and with SK-MEL-1 [14] was Active. The result with SK-MEL-1 [16], in the assay on SK-MEL-1 [19], with SK-MEL-1 [20] and with SK-MEL-1 [21] was Active. Also, the IC50 with SK-MEL-1 [1] is 6.9 µM. Moreover, the inhibition entry in the assay filed under Bos taurus was “Dose-dependent effect”.

As to `COc1c(-c2ccccc2O)oc2ccccc2c1=O`, the IC50 in the assay with SK-MEL-1 [1] is greater than 100 µM.

As for `COc1ccc2c(=O)c(O)c(-c3ccccc3O)oc2c1`, in the assay with SK-MEL-1 [1], the IC50 was greater than 100 µM.

Take `COc1ccc(-c2oc3ccccc3c(=O)c2O)cc1O`: in the assay with SK-MEL-1 [1], the IC50 worked out at 32.6 µM.

As to `COc1cc(-c2oc3ccccc3c(=O)c2OC)ccc1O`, the IC50 in the assay on SK-MEL-1 [1] was 79 µM.

In the case of `O=c1c(O)c(-c2ccc(O)cc2)oc2ccccc12`, in the assay with SK-MEL-1 [1], the IC50 is greater than 100 µM.

`COc1cc(-c2oc3ccccc3c(=O)c2O)ccc1O`: the half-maximal inhibitory concentration (IC50) in the assay on SK-MEL-1 [1] was 22 µM.

With `O=c1c(O)c(-c2ccccc2O)oc2ccccc12`, in the assay on SK-MEL-1 [1], the concentration for half-maximal inhibition (IC50) was greater than 100 µM.

Consider `COc1ccc2c(=O)c(O)c(-c3ccc(OC)c(O)c3)oc2c1`, for which, in the assay on SK-MEL-1 [1], the IC50 is 15.5 µM.

For the compound `COc1cc([C@@H]2c3cc4c(cc3[C@@H](O[C@@H]3O[C@@H]5CO[C@@H](C)O[C@H]5[C@H](O)[C@H]3O)[C@H]3COC(=O)[C@H]23)OCO4)cc(OC)c1O` [ETOPOSIDE], the IC50 in the assay with SK-MEL-1 [1] is 8 µM.

In the case of `COc1ccc2c(=O)c(OC)c(-c3ccc(O)cc3)oc2c1`, the IC50 with SK-MEL-1 [1] is greater than 100 µM.

Regarding `COc1ccc2c(=O)c(O)c(-c3ccc(O)c(OC)c3)oc2c1`, in the assay on SK-MEL-1 [1], the concentration for half-maximal inhibition (IC50) amounted to 37 µM.
